# PglD DTNB = C. jejuni PglD acetyltransferase inhibitors, primary screen, biochemical, DTNB colorimetric, single point; UDP-N-acetylbacillosamine N-acetyltransferase PglD (Campylobacter jejuni); purified PglD enzyme, DTNB colorimetric CoA detection; inhibition, % at 12.5 µM; hit rate 0.098% among 360,000; in the data active = inhibition above about 16%, passing the limit was not always enough; inconclusive = no clear call, values can overlap the other calls
# Rtt109 Vps75 = inhibitors of C. albicans Rtt109/Vps75 HAT, primary screen, biochemical, ThioGlo CoA-SH fluorescence, plate reader | AID 540336, 2011 | hit rate 0.16% among 330,000 | purified Rtt109/Vps75, 4 h | Histone acetyltransferase RTT109 (Candida albicans (strain SC5314 / ATCC MYA-2876)), … | inhibition, % at 34.9 µM;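 active = inhibition of at least 50% in every replicate; inconclusive = best replicate reaches 50% inhibition but some replicates fall short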
# Target sequence (Q5AAJ8 whole entry, looked up): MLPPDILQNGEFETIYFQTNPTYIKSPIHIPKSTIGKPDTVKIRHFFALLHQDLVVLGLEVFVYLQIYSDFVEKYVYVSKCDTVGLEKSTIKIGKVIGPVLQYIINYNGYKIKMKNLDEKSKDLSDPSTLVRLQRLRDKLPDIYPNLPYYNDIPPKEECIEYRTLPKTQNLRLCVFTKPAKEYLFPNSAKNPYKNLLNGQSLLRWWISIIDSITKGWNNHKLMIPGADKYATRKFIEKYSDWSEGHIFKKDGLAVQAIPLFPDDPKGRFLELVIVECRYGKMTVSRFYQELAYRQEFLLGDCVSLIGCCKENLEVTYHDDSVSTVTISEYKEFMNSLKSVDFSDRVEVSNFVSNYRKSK
# Glyco luc inh = increase of ERlucT glycosylation luciferase signal, primary screen, N-linked glycosylation inhibitor project, D54 ERlucT cells, luminescence, set 2; D54 ERlucT glycosylation luciferase reporter, 24 h; percent of 100 nM tunicamycin response; reporter increase, % at 12.5 µM; hit rate 0.23% among 360,000; AID 588692, 2011;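 active = mean luciferase reporter signal, scaled so untreated is 0 and the glycosylation-blocking control 100, at or above a set limit in every replicate; inconclusive = mean reaches the limit but not every replicate does; inactive = mean below the limit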;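 note: luciferase carries N-glycosylation sites so blocking glycosylation raises the light; 0% = median of neutral control wells and 100% = median of 100 nM tunicamycin wells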
# SR-BI DiI inh = inhibitors of SR-BI mediated HDL lipid uptake, primary screen, ldlA[mSR-BI] cells, fluorescence, single point; Scavenger receptor class B member 1 (Mus musculus), Q61009; ldlA[mSR-BI] CHO cells, DiI-HDL uptake fluorescence, 3 h; inhibition, % at 12.5 µM; hit rate 0.96% among 320,000; AID 488896, 2010;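 active = mean replicate inhibition of at least 70% and a set share of replicates each scoring 70 or more; inconclusive = meets just one of the two criteria; inactive = fails both criteria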;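 note: 0% = median of neutral control wells and 100% = median of positive control wells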
# SR-BI uptake up = activators of SR-BI mediated DiI-HDL uptake, primary screen, ldlA[mSR-BI] CHO cells, DiI fluorescence; 3 h; 100 = double the neutral-control signal; activation, % at 12.5 µM; hit rate 0.096% among 320,000; AID 504775, 2011;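 active = mean replicate activation of at least 60% and every replicate at or above 60%; inconclusive = mean or all-replicate condition met, but not both; inactive = mean below 60% and not all replicates reaching 60%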;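 note: 0% = median plate neutral-control signal and 100% = twice that signal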
#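 Assay system: LDL receptor-deficient CHO ldlA cells overexpressing murine SR-BI / Medium: BSA-supplemented, HEPES-buffered Ham's F12, pH 7.4 / Probe or stimulus: DiI-labelled HDL at 10 µg/mL final / Timing: compound with DiI-HDL co-incubation, 3 h at 37 °C / Technique: bottom-read cell fluorescence after medium removal, ex 550/em 595 nm / Measure: HDL uptake via cellular fluorescence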
# HIV Env fusion = inhibitors of HIV-1 Env-driven cell-cell fusion, primary screen, HeLa-JRFL effector, CEM21 target cells, luciferase; inhibition, % at 12.3 µM; hit rate 1.1% among 360,000; AID 651610, 2012;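 active = mean replicate inhibition score of at least 50 and every replicate individually at or above 50; inconclusive = only one of the two criteria met; inactive = mean below 50 and not all replicates reaching 50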;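 note: 0% = plate neutral controls and 100% = maraviroc near 300 nM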
# An asterisk follows results filed as active; ? = inconclusive; · = no result shown; + = active, no number; [ ] = dose if it differs, or a comment. Shown are actives, neighbours in structure and some others; about 1.9% of the full set was active somewhere.
SMILES,PglD DTNB,Rtt109 Vps75,Glyco luc inh,SR-BI DiI inh,SR-BI uptake up,HIV Env fusion
Cc1ccc(S(=O)(=O)N2CC3(C)CN(S(=O)(=O)c4ccc(C)cc4)CC(C)(C2)C3)cc1,5,-1,1,-15,15,·
Cn1c(=O)oc2cc(S(=O)(=O)N3CCCC3)ccc21,0,-2,0,-18,18,62*
CO[C@H]1CN(C)C(=O)c2cc(NC(=O)c3ccc4c(c3)OCO4)ccc2OC[C@H](C)NC[C@H]1C,0,·,·,·,·,5[16.7 µM]
COc1cc2ccc3c(CCN(C)C)cc(OC)c(OC)c3c2cc1OC,16,4,-2,37,-37,-7
CCc1ccc(Oc2coc3cc(OCC(=O)Nc4cc(C)ccc4C)ccc3c2=O)cc1,-3,2,66*,35,-35,-23
COc1cccc(-c2ccc3c(c2)O[C@H](CN(C)C)[C@@H](C)CN([C@H](C)CO)S3(=O)=O)c1,-4,·,·,·,·,9[16.7 µM]
C/C(CC(=O)Nc1ccc(Cl)c(C(F)(F)F)c1)=N\NC(=O)c1cc2ccccc2cc1O,-11,1,-1,112*,-112,5
Cc1[nH]n(-c2ccccc2)c(=O)c1/C=N/Nc1nncc(-c2ccccc2)n1,6,3,-12,91*,-91,·
COc1ccccc1Nc1c2ccccc2nc2ccccc12,-5,-2,3,8,-8,57*
CCNC(=O)[C@H]1[C@H](CO)[C@H]2Cn3c(ccc(/C=C/c4ccccc4)c3=O)[C@H]2N1C(C)=O,-15,·,·,·,·,·
C[C@@H]1CN([C@H](C)CO)C(=O)c2cc(NS(=O)(=O)c3ccccc3)ccc2O[C@@H]1CN(C)Cc1ccc2c(c1)OCO2,-2,·,·,·,·,4[16.7 µM]
C[C@H]1CN([C@@H](C)CO)C(=O)c2cc(Br)cnc2O[C@H]1CN(C)C(=O)Nc1ccc(F)cc1,1,·,·,·,·,-2[16.7 µM]
Cc1nnc(Sc2cc(NCCCO)c([N+](=O)[O-])c3nonc23)s1,·,+,6,-21,21,-5
C[C@@H]1CN([C@H](C)CO)C(=O)c2cc(NC(=O)Nc3ccccc3)ccc2O[C@@H](C)CCCCO[C@@H]1CN(C)Cc1ccc(C(F)(F)F)cc1,1,·,·,·,·,58*[16.7 µM]
Cc1ccc(-c2nc(CS(=O)(=O)CC(=O)N3CCCCCC3)c(C)o2)cc1,1,3,1,9,-9,51*
C[C@H]1CN([C@@H](C)CO)C(=O)c2cccc(NS(=O)(=O)c3cccs3)c2O[C@@H]1CN(C)C(=O)NC1CCCCC1,0,·,·,·,·,·
O=C1/C(=C/c2c[nH]c3ccccc23)CCC/C1=C\c1c[nH]c2ccccc12,-7,-4,-1,89*,-89,19
CS(=O)(=O)NCCCCNc1ccc(C(F)(F)F)cc1[N+](=O)[O-],·,5,-1,-12,12,-9
C[C@@H]1CN([C@@H](C)CO)C(=O)c2cc(NC(=O)CCC(F)(F)F)ccc2O[C@@H]1CN(C)S(=O)(=O)c1ccccc1,3,·,·,·,·,·
COc1ccc(OC)c(NC(=O)c2cc(-c3cc(C)ccc3O)n[nH]2)c1,-2,5,19,76*,-76,-27
O=C1C=CC(=O)c2c(O)c(N3CCN(CCOCCO)CC3)c(Br)c(O)c21,·,0,-21,5,-5,61*
O=c1c(N=Nc2ccc(O)cc2)c(-c2ccccc2)[nH]n1-c1ccc([N+](=O)[O-])cc1,-2,8,-11,107*,-107,3
CC(=O)c1c(C)[nH]c(C(=O)Nc2ccc(C)c(S(=O)(=O)N(C)C)c2)c1C,8,-7,0,63,-63,-34
C[C@H]1CCCCO[C@@H](CN(C)Cc2ccccc2)[C@@H](C)CN([C@@H](C)CO)C(=O)c2cc(NC(=O)Nc3ccccc3)ccc2O1,-1,·,·,·,·,69*[16.7 µM]
O=C(Cn1cc(CN2C(=O)COC[C@H]2c2ccccc2)nn1)Nc1nccs1,2,·,·,·,·,-21[16.7 µM]
